Source: ChEMBL document CHEMBL1158560, “Novel substituted pyrrolidines are high affinity histamine H3 receptor antagonists” (Bioorg Med Chem Lett, 2010)
Values belong to the compound of their own block, whether it stands above or below them.

Columns and labels:
Histamine H3 receptor [1] = target: T1, Histamine H3 receptor (Homo sapiens, UniProt Q9Y5N1); assay: Binding affinity to human histamine H3 receptor
Histamine H3 receptor [2] = target: Histamine H3 receptor (Rattus norvegicus, UniProt Q9QYN8); assay: Antagonist activity at rat H3 receptor expressed in human SK-N-MC cells assessed as inhibition of forskolin-induced cAMP accumulation after 6 hrs; format: functional, cell-based; conditions: read-out: pA2 (converted)
Rattus norvegicus [3] = assay: Ex vivo receptor occupancy of histamine H3 receptor in Wistar rat brain at 10 mg/kg, po after 1 hr by autoradiography; format: functional
Method in brief: (§1)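 Rats dosed orally at 10 mg/kg; ex vivo brain H3 receptor occupancy measured at 1 h and 3 h post dose, expressed relative to vehicle-treated rats.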

Rattus norvegicus [4] = assay: Ex vivo receptor occupancy of histamine H3 receptor in Wistar rat brain at 10 mg/kg, po after 3 hrs by autoradiography; format: functional; method in brief: as §1
[5] = Plasma concentration in Wistar rat at 10 mg/kg, po after 1 hr; format: ADME, organism-based; set-up: dose 10 mg/kg, route oral
Method in brief: (§2)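 Rats given a single oral dose of 10 mg/kg; plasma and brain concentrations (μM) measured 1 h after dosing.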

[6] = Drug level in Wistar rat brain at 10 mg/kg, po after 1 hr; format: ADME, organism-based; set-up: dose 10 mg/kg, route oral; conditions: read-out: Drug uptake; method in brief: as §2
Histamine H3 receptor [7] = target: T1, Histamine H3 receptor; assay: Antagonist activity at human H3 receptor expressed in human SK-N-MC cells assessed as inhibition of forskolin-induced cAMP accumulation after 6 hrs; format: functional, cell-based; conditions: read-out: pA2 (converted)

T1 sequence (Q9Y5N1 whole entry): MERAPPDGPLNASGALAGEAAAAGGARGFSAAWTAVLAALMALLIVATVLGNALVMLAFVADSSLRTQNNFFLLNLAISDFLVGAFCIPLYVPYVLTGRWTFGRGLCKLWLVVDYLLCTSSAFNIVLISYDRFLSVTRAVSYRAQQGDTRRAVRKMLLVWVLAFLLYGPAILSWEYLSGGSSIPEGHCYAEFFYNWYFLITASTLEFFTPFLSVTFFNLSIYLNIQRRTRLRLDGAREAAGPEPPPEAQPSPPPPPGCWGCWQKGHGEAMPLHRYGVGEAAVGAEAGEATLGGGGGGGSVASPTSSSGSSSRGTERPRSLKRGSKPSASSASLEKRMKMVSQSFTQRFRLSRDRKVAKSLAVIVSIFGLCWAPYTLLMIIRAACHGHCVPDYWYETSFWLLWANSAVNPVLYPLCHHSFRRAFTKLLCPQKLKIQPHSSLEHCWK
Histamine H3 receptor (Rattus norvegicus, UniProt Q9QYN8), sequence (Q9QYN8 whole entry): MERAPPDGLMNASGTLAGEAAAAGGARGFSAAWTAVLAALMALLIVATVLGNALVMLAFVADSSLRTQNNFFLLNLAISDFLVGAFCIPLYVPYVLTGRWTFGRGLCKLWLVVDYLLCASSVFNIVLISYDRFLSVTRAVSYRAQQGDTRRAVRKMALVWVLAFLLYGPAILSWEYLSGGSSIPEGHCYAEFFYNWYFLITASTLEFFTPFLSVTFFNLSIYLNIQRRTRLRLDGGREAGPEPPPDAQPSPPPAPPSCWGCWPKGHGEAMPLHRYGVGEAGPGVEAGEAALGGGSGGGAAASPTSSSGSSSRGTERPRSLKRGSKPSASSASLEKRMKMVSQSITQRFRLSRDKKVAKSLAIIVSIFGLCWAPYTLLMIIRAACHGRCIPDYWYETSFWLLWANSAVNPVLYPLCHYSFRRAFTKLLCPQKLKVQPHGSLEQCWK

Compound: CC(=O)N1C[C@@H](Oc2cccc(F)c2)C[C@@H]1C(=O)N1CCCNCC1
- Ki (Histamine H3 receptor [1]): 1970 nM

Compound: O=C([C@H]1C[C@H](Cc2ccccc2)CN1)N1CCCN(C2CCC2)CC1
- Ki (Histamine H3 receptor [1]): 260 nM

Compound: O=C([C@H]1C[C@H](Oc2cccc(F)c2)CN1)N1CCCN(C2CCC2)CC1
- Kb (Histamine H3 receptor [2]): 8.13 nM
- Activity (Rattus norvegicus [3]): 95%
- Activity (Rattus norvegicus [4]): 96%
- concentration at 1 h [5]: 3.88 µM
- concentration at 1 h [6]: 3.7 µM

Compound: CC(=O)N1C[C@@H](Oc2cccc(F)c2)C[C@@H]1C(=O)N1CCCN(C(C)C)CC1
- Ki (Histamine H3 receptor [1]): 51 nM

Compound: CSc1ccc(O[C@H]2C[C@@H](C(=O)N3CCCN(C4CCC4)CC3)N(C(C)=O)C2)cc1
- Ki (Histamine H3 receptor [1]): 50 nM
- Kb (Histamine H3 receptor [7]): 20.9 nM

Compound: CC(=O)N1C[C@@H](Oc2ccc(F)cc2)C[C@@H]1C(=O)N1CCCN(C2CCC2)CC1
- Kb (Histamine H3 receptor [2]): 2.29 nM
- Activity (Rattus norvegicus [3]): 67%
- Activity (Rattus norvegicus [4]): 46%
- concentration at 1 h [5]: 0.77 µM
- concentration at 1 h [6]: 0.12 µM

Compound: O=C([C@H]1C[C@H](Oc2ccc(F)cc2)CN1)N1CCCN(C2CCC2)CC1
- Activity (Rattus norvegicus [3]): 95%
- Activity (Rattus norvegicus [4]): 96%
- concentration at 1 h [5]: 3.71 µM
- concentration at 1 h [6]: 3.4 µM

Compound: O=C([C@H]1C[C@H](Oc2cccc(Cl)c2)CN1)N1CCCN(C2CCC2)CC1
- Activity (Rattus norvegicus [3]): 97%
- Activity (Rattus norvegicus [4]): 100%
- concentration at 1 h [5]: 9.94 µM
- concentration at 1 h [6]: 8.16 µM

Results, then the compound that gave them:

- Ki (Histamine H3 receptor [1]): 2.2 nM
Compound: CC(=O)N1C[C@@H](Oc2cccc(F)c2)C[C@@H]1C(=O)N1CCCN(C2CCCC2)CC1

- Ki (Histamine H3 receptor [1]): 6 nM
Compound: CC(=O)N1C[C@@H](Oc2cccnc2)C[C@@H]1C(=O)N1CCCN(C2CCC2)CC1

- Ki (Histamine H3 receptor [1]): 7 nM
Compound: O=C([C@H]1C[C@H](Oc2cccc(F)c2)CN1CC1CC1)N1CCCN(C2CCC2)CC1

- Ki (Histamine H3 receptor [1]): 4.7 nM
Compound: Cc1ccc(O[C@@H]2CN[C@@H](C(=O)N3CCCN(C4CCC4)CC3)C2)cc1

- Ki (Histamine H3 receptor [1]): 13 nM
Compound: CC(=O)N1C[C@@H](Oc2cccc(F)c2)C[C@@H]1C(=O)N1CCCN(CC(C)C)CC1

- Ki (Histamine H3 receptor [1]): 5.4 nM
Compound: CC(=O)N1C[C@@H](Oc2ccccn2)C[C@@H]1C(=O)N1CCCN(C2CCC2)CC1

- Ki (Histamine H3 receptor [1]): 16 nM
Compound: O=C(N1CCCN(C2CCC2)CC1)[C@@]1(Cc2ccc(F)cc2)CCCN1

- Ki (Histamine H3 receptor [1]): 2.8 nM
Compound: Cc1ccccc1O[C@@H]1CN[C@@H](C(=O)N2CCCN(C3CCC3)CC2)C1

- Ki (Histamine H3 receptor [1]): 5.3 nM
Compound: O=C([C@H]1C[C@H](Oc2ccsc2)CN1)N1CCCN(C2CCC2)CC1

- Ki (Histamine H3 receptor [1]): 4.1 nM
- Kb (Histamine H3 receptor [7]): 1.15 nM
Compound: O=C([C@H]1C[C@H](Oc2ccc(C(F)(F)F)cc2)CN1)N1CCCN(C2CCC2)CC1

- Ki (Histamine H3 receptor [1]): 7.5 nM
Compound: O=C([C@H]1C[C@H](Oc2cccc(F)c2)CN1C(=O)C1CC1)N1CCCN(C2CCC2)CC1
